SMILES strings stand for the structures. Where only a bound is given, the exact number is not on record here.

Test [1] has as its target T1, 5-hydroxytryptamine receptor 2A (Homo sapiens, UniProt P28223). The test can be described thus: Effective concentration required for accumulation of [3H]inositol phosphate in cells stably expressing human 5-hydroxytryptamine 2A receptor determined by phosphoinositide hydrolysis assay. It counts as functional. The essentials: (§1)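 Phosphoinositide hydrolysis measured in cells expressing human 5-HT2A (stable) or 5-HT2B (transient) receptors, loaded overnight with [3H]inositol (15 Ci/mmol; 1 mCi/mL as supplied) in serum-free, inositol-free DMEM. Where SD is given, N ≥ 3.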

Test [2] has as its target T2, 5-hydroxytryptamine receptor 2C (Homo sapiens, UniProt P28335).
T2 sequence (P28335 whole entry): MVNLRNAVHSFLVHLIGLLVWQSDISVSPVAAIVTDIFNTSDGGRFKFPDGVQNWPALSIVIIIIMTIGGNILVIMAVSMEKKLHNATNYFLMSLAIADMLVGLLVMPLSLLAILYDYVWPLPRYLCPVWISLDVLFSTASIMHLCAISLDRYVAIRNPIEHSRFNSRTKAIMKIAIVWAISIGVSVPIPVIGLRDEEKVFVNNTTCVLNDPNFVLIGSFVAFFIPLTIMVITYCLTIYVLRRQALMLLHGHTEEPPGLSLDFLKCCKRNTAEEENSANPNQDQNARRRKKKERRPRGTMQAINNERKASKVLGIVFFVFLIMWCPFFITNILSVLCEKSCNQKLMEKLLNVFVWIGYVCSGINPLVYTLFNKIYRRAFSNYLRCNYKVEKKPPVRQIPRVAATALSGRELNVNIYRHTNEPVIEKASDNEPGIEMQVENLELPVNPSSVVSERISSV
Briefly: Effective concentration required for accumulation of [3H]inositol phosphate in cells stably expressing human 5-hydroxytryptamine 2C receptor determined by phosphoinositide hydrolysis assay. It counts as functional.

The target of test [3] is T2, 5-hydroxytryptamine receptor 2C. The test can be described thus: Inhibition constant against human 5-hydroxytryptamine 2C receptor [VGI isoforms] using [3H]mesulergine as radioligand with the compound (10 uM) dissolved in DMSO. In a few lines:
(§2)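 Competition binding with [3H]ketanserin (5-HT2A), [3H]mesulergine (5-HT2C) or [3H]LSD (5-HT2B) on receptor preparations. Compounds in 10% DMSO were first screened at a single concentration as duplicate determinations, each run in duplicate. Compounds giving >50% inhibition of specific binding were then tested in duplicate from 1 to 100,000 nM. Ki is the mean ± SD of computer-derived estimates, N = 4.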

Test [4] deals with T1, 5-hydroxytryptamine receptor 2A. The test can be described thus: Inhibition constant against human 5-hydroxytryptamine 2A receptor using [3H]ketanserin as radioligand with the compound (10 uM) dissolved in DMSO. In a few lines:
as §2

Test [5] deals with T3, 5-hydroxytryptamine receptor 2B (Homo sapiens, UniProt P41595). Briefly: Inhibition constant against human 5-hydroxytryptamine 2B receptor using [3H]LSD as radioligand with the compound (10 uM) dissolved in DMSO. In a few lines: as §2
T3 sequence (P41595 whole entry, canonical isoform): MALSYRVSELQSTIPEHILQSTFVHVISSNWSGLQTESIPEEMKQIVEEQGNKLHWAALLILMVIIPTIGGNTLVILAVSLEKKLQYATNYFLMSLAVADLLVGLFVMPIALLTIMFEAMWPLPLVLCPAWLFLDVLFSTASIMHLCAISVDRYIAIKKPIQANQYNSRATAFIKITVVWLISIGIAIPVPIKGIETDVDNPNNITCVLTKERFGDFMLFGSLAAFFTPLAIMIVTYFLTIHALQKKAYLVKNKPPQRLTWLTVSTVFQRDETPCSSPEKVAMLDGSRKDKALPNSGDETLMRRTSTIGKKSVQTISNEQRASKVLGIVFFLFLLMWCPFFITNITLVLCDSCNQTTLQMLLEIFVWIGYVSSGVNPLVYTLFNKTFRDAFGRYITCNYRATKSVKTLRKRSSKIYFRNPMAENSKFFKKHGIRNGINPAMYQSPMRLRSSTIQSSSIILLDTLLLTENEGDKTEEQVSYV
In test [6] the target is T2, 5-hydroxytryptamine receptor 2C. The test can be described thus: Inhibition constant against human 5-hydroxytryptamine 2C receptor [INI isoforms] using [3H]mesulergine as radioligand with the compound (10 uM) dissolved in DMSO. In a few lines: as §2
Test [7] deals with 5-hydroxytryptamine receptor 2A (Rattus norvegicus, UniProt P14842). The test can be described thus: Inhibition constant against rat 5-hydroxytryptamine 2A receptor using [3H]ketanserin as radioligand with the compound (10 uM) dissolved in DMSO. The essentials:
as §2

The target of test [8] is T4, 5-hydroxytryptamine receptor 2C (Rattus norvegicus, UniProt P08909).
T4 sequence (P08909 whole entry): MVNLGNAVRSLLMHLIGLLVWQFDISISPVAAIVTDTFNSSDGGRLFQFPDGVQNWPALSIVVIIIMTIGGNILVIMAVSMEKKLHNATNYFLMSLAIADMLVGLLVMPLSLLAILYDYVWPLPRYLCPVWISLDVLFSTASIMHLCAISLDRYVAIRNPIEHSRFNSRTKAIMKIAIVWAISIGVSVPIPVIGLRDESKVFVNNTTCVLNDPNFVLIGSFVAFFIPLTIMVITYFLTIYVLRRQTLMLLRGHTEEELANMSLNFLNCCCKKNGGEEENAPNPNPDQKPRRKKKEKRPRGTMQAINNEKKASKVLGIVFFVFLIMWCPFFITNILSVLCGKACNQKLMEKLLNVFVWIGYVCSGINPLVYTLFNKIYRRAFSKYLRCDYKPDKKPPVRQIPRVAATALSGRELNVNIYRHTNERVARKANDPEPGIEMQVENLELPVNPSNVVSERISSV
The test can be described thus: Inhibition constant against rat 5-hydroxytryptamine 2C receptor using [3H]mesulergine as radioligand with the compound (10 uM) dissolved in DMSO. The essentials:
as §2

In test [9] the target is T3, 5-hydroxytryptamine receptor 2B. The test can be described thus: Effective concentration required for accumulation of [3H]inositol phosphate in cells transiently expressing human 5-hydroxytryptamine 2B receptor determined by phosphoinositide hydrolysis assay. It counts as functional. The essentials:
as §1

For test [10] the target is unchanged. The test can be described thus: Antagonistic activity against accumulation of [3H]inositol phosphate in cells transiently expressing human 5-hydroxytryptamine 2B receptor determined by phosphoinositide hydrolysis assay. Type of test: functional. The following applies: filed as antagonist. In a few lines:
(§3)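 Phosphoinositide hydrolysis assay with human receptors, 5-HT2A and 5-HT2C expressed stably and 5-HT2B transiently. Cells were loaded overnight with [3H]inositol (15 Ci/mmol; 1 mCi/mL as supplied) in inositol-free DMEM without serum.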

Test [11] addresses T5, 5-hydroxytryptamine receptor 2C (Homo sapiens) (UniProt P28335).
T5 sequence (whole entry): T2 sequence (P28335 whole entry)
Briefly: Antagonistic activity against accumulation of [3H]inositol phosphate in cells stably expressing human 5-hydroxytryptamine 2C receptor determined by phosphoinositide hydrolysis assay. It counts as functional. The following applies: filed as antagonist. The essentials:
as §3

In test [12] the target is T1, 5-hydroxytryptamine receptor 2A. Briefly: Antagonistic activity against accumulation of [3H]-inositol phosphate in cells stably expressing human 5-hydroxytryptamine 2A receptor determined by phosphoinositide hydrolysis assay. It counts as functional. The following applies: filed as antagonist. The essentials:
as §3

T1 sequence (P28223 whole entry): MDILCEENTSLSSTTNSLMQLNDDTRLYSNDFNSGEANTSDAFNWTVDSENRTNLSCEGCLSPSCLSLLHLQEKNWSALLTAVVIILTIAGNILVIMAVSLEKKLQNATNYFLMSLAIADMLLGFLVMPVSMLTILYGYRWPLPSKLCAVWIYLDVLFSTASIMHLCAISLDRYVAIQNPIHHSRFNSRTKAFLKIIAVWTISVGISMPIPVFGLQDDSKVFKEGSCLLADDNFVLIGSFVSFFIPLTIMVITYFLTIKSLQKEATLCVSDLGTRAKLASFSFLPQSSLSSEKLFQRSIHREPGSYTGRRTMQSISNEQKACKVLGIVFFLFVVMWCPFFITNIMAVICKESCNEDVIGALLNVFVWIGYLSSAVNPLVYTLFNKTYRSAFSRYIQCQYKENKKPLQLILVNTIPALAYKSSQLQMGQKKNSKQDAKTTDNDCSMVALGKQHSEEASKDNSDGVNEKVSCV
Chain of 5-hydroxytryptamine receptor 2A (Rattus norvegicus, UniProt P14842) (P14842 whole entry): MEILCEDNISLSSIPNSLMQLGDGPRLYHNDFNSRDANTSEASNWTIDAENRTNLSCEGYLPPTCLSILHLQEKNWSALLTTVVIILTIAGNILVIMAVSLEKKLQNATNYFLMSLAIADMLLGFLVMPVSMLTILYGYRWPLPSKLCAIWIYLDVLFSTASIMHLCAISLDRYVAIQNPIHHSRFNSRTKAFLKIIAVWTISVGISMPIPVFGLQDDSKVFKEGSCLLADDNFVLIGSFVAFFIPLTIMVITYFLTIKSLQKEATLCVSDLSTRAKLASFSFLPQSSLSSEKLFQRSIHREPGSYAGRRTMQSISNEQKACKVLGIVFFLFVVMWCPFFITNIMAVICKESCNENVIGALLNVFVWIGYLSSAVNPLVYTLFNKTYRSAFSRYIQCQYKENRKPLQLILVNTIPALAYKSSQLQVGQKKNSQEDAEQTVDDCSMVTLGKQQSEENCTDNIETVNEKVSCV

For orientation: EC50 means the concentration needed to bring the measured effect to its halfway point. Higher therefore signals lower potency in that assay. With `CN(C)CCc1c[nH]c2cccc(OP(=O)(O)O)c12` [PSILOCYBIN], the EC50 in test [1] amounted to 3480 nM; in [2], 506 nM.

The term Ki denotes a dissociation constant, usually derived from enzyme kinetics or from competition with a known ligand. Read a low Ki as higher affinity. As for `CN(C)CCCc1c[nH]c2cccc(O)c12`, the Ki in test [3] came out at 84 nM; in test [4], 588 nM; in test [5], 98 nM; in [6] it was 1110 nM.

Turning to `Oc1cccc2[nH]cc(CCN3CCCC3)c12`, the inhibition constant (Ki) in test [3] came to 1770 nM; in [4], 429 nM; in test [5] it was 423 nM; in test [6], 275 nM.

Regarding `CCCCn1cc(CCN(C)C)c2c(O)cccc21`, the Ki in [3] stood at 14 nM; in test [7], 200 nM; in test [8], 15.7 nM; in test [4] it was 310 nM; in test [5] it was 5.8 nM; in [6], 4.4 nM. In addition, the EC50 stood at 32 nM in [1] and 595 nM in test [2].

For `CN(C)CCc1c[nH]c2cccc(F)c12`, the Ki came out at 84 nM in [3]; 1010 nM in test [7]; 359 nM in test [8]; 335 nM in test [4]; 8.39 nM in test [5]; 82 nM in [6]. The figures for the EC50 in test [9], in test [1] and in [2] were 1180 nM, 949 nM and 99 nM, respectively.

With `Cc1[nH]c2cccc(O)c2c1CCN(C)C`, the Ki is 539 nM in test [3], 1680 nM in test [7], 1280 nM in test [8] and 122 nM in test [4].

Take `CCCCn1cc(CCN(C)C)c2c(OP(=O)(O)O)cccc21`: the Activity entry in test [10], in test [11] and in test [12] was “Antagonist” in each case. The Ki in [3] was 210 nM; in test [7], > 10000 nM; in [8], 5700 nM; in test [4], 3000 nM; in [5] it was 170 nM; in test [6], 73 nM.

Turning to `CN1CCN(CCc2c[nH]c3cccc(O)c23)CC1`, the Ki in test [7] was 6900 nM; in test [8] it was > 10000 nM; in test [4] it was 9750 nM; in test [5] it was 116 nM; in [6], 103 nM.

As to `CN(C)Cc1cn(C)c2cccc(O)c12`, the Ki stood at 125 nM in test [3], 498 nM in [4], 1240 nM in [5] and 87 nM in [6].

As to `CN(C)CCc1cn(C)c2cccc(O)c12`, the Ki in [3] was determined as 33 nM; in [7], 590 nM; in [8], 48 nM; in [4], 900 nM; in test [5], 38 nM; in test [6] it was 7 nM. In addition, the EC50 in [1] stood at 633 nM; in [2], 12 nM.

Take `CN(C)CCn1ccc2c(O)cccc21`: the Ki in test [3] is 4200 nM; in test [7], > 10000 nM; in [8], 9350 nM; in test [6], 2180 nM.

As for `CN(C)CCc1cn(C)c2cccc(OP(=O)(O)O)c12`, the Ki in test [3] was 540 nM; in test [7], > 10000 nM; in test [8] it was > 10000 nM; in test [4] it was > 10000 nM; in [5] it was 5500 nM; in test [6], > 10000 nM.

Consider `CN(C)Cc1c[nH]c2cccc(O)c12`, for which the Activity entry in [10], in test [11] and in [12] was “Antagonist” in each case. Besides, the Ki in [3] was found to be 12.6 nM; in test [7] it was 834 nM; in [8] it was 49 nM; in [4], 923 nM; in test [5], 1240 nM; in test [6], 24 nM.

With `Oc1cccc2[nH]cc(CCN3CCCc4ccccc43)c12`, the Ki in [7] came to 8370 nM; in test [8], 1450 nM; in test [5], 5570 nM; in test [6], 468 nM.

For `CC(Cc1c[nH]c2cccc(O)c12)N(C)C` (centres undefined), the values for the Ki in test [4], in test [5] and in test [6] were 982 nM, 745 nM and 126 nM, respectively.

Regarding `CN(C)CCc1c[nH]c2cc(O)ccc12`, the Ki in [3] was 6800 nM; in test [7], > 10000 nM; in [8] it was 19000 nM; in [4], 7600 nM; in test [5] it was 6300 nM; in [6], > 10000 nM.

These data come from ChEMBL document CHEMBL1142853 (Bioorg Med Chem Lett, 2005).
